SENP7 inh – inhibitors of human SENP7 protease; Q9BQF6; recombinant SENP7, Z-RLRGG-aminoluciferin luminescence, 40 min; inhibition, % at 5 µM; 330,000 tested, 1.5% active;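 active = inhibition above about 50% at the single test dose, limit read from the data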;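 note: plate controls were DMSO with enzyme for no effect and no enzyme buffer wells for full effect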
SENP8 block-1 – blocks human SENP8 cleavage of Nedd8 substrate; Q96LD8; recombinant SENP8, Nedd8 substrate fluorescence; inhibition, % at 20 µM; 360,000 tested, 0.64% active; in the data active = inhibition mostly above about 40%, no sharp cut-off; inactive = mostly below about 27%
SENP6 inh – blocks the human protease SENP6. Q9GZR1. Recombinant SENP6 catalytic domain, aminoluciferin luminescence. inhibition, % at 10 µM. 330,000 tested, 1.8% active;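 active = inhibition above about 50% at the single tested dose, limit read from the data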;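 note: plate controls were DMSO wells with enzyme for no effect and DMSO wells lacking enzyme for full effect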
SENP1 inh – blocks the human SENP1 SUMO protease catalytic domain. recombinant SENP1 catalytic domain, CyPet-SUMO1-YPet FRET cleavage. inhibition, % at 10 µM. 360,000 tested, 0.21% active. AID 624204;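 active = inhibition at least 30% at 10 µM, raw YFP signal under a set limit, fluorescence ratio 0.5 to 1.5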;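 note: 0% = enzyme with DMSO and 100% = no enzyme wells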
Target sequence (Q9P0U3 419-644 limits assumed): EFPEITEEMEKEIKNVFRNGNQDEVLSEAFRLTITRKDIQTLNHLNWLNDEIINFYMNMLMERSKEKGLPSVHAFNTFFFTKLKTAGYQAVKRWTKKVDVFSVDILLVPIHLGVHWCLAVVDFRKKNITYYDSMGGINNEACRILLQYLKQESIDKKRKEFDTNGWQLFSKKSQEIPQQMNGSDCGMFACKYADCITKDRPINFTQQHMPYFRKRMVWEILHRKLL
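Test system: recombinant human SENP1 catalytic domain, His6-tagged / Medium: pH 8 Tris buffer with EDTA, NaCl, BME, BSA, NP40, catalase / Also added: SUMO1 FRET substrate flanked by Cypet and Ypet, 25 nM / Times: 50 min reaction at room temperature / Signal: FRET, CFP and YFP emission / Control set: no-enzyme low control and enzyme-plus-DMSO high control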
SENP8 block-2 – blocks the human protease SENP8; inhibition, % at 10 µM; 330,000 tested, 1.2% active; AID 2540; purified SENP8, Z-RLRGG-aminoluciferin cleavage, luminescence; Q96LD8; in the data active = inhibition above about 50%
SENP8 conf – human SENP8 inhibition, confirmed | shares compounds with SENP7 inh | Recombinant SENP8, Z-RLRGG-aminoluciferin luminescence, 60 min | inhibition, % at 12.5 µM | 6,200 tested, 40% active | AID 488912;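 active = mean inhibition across replicates above about 50%, limit read from the data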
SENP6 confirm – confirmation of human SENP6 protease inhibitors; 6,200 tested, 58% active; recombinant SENP6, Z-RLRGG-aminoluciferin luminescence; AID 488915; inhibition, % at 12.5 µM; shares compounds with SENP7 inh
SENP7 conf – confirmation of human SENP7 protease inhibitors; shares compounds with SENP7 inh; recombinant SENP7, Z-RLRGG-aminoluciferin luminescence, 40 min; inhibition, % at 12.5 µM; 6,200 tested, 69% active; AID 488917
Casp3 select – caspase-3 inhibition (SENP selectivity assay) | shares compounds with SENP7 inh | purified caspase-3, Z-DEVD-aminoluciferin luminescence, 60 min | inhibition, % at 12.5 µM | 6,200 tested, 60% active | AID 488918;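 active = mean inhibition above about 50%, limit read from the data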;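 note: plate controls were enzyme with DMSO for no effect and wells without caspase-3 for full effect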
Target sequence (P42574 28-227 limits assumed): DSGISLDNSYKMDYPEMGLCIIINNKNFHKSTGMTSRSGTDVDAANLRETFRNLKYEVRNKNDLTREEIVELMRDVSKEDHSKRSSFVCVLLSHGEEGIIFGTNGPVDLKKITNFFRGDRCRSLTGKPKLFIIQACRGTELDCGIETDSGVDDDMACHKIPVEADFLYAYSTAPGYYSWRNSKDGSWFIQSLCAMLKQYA
Luc interf – interferes with luciferase luminescence in SENP counter-screen | shares compounds with SENP7 inh | Pre-incubated SENP8/Z-RLRGG-aminoluciferin, luciferase luminescence interference | inhibition, % at 12.5 µM | 6,200 tested, 39% active | AID 488919;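 active = mean inhibition above about 50% when retested at one dose, limit read from the data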;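 note: plate controls were DMSO wells with completed reaction for no effect and substrate without enzyme for full effect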
* = called active by the depositor; . = no result given. The list is not random: actives were taken first. Their share in the collection is about 2.5%.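 Rule for the calls, unless noted: active = mean inhibition above about 50% in the one-dose retest (limit read from the data); inactive = the rest.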

SMILES | SENP7 inh | SENP8 block-1 | SENP6 inh | SENP1 inh | SENP8 block-2 | SENP8 conf | SENP6 confirm | SENP7 conf | Casp3 select | Luc interf
COc1ccccc1/C=C/C(=O)NCC(=O)N/N=C/c1cc(Br)ccc1OC | 2.7 | -72.9 | -9.1 | -10.3 | -3.7 | . | . | . | . | .
C/C(=N/OC(=O)c1c(F)cccc1F)c1nccs1 | 80.3* | 16.7 | 82.8* | 0.9 | 46.5 | 74.5* | 75.3* | 96.6* | 64.6* | 81.6*
Cc1ccc(C2=NN(S(C)(=O)=O)C(c3ccc4c(c3)OCO4)C2)cc1 (stereo not given) | 59.4* | 11.9 | 67.5* | -9.0 | 49.6 | 34.0 | 62.8* | 89.8* | 70.6* | 41.8
N#Cc1ccsc1NC(=O)CSc1nnnn1-c1ccc(O)cc1 | 18.1 | 9.9 | 51.8* | -10.4 | 34.7 | 33.3 | 25.3 | 61.1* | 33.9 | 32.8
CC(=O)COc1ccc(-c2csnn2)cc1 | -5.3 | 4.7 | -22.4 | 0.4 | -2.5 | . | . | . | . | .
O=C(Nc1cccc(-c2nn[nH]n2)c1)c1ccc(Br)s1 | 27.7 | 5.2 | 33.7 | 1.7 | 29.7 | . | . | . | . | .
O=C(NC1CCCCC1)C1c2ccccc2OCC(=O)N1Cc1ccccc1 (stereo not given) | . | 4.4 | . | 1.8 | . | . | . | . | . | .
Cc1cc(C)n(-c2cc(-n3nc(C)cc3C)ncn2)n1 | -1.9 | 14.3 | -21.4 | 2.1 | -7.3 | . | . | . | . | .
O=[N+]([O-])c1cc(NCCO)c(N2CCCCCC2)c2nonc12 | 12.3 | 15.5 | 56.0* | -28.3 | 44.2 | -2.1 | 2.1 | -2.5 | -3.0 | -2.9
c1cn2cc(-c3ccc4c(c3)OCO4)nc2s1 | 63.8* | 13.7 | 72.6* | 1.1 | 50.2* | 59.3* | 56.4* | 85.3* | 79.0* | 71.9*
CCN(C[C@H]1N[C@@](Cc2ccccc2)(C(=O)OC)[C@H]2C(=O)N(C)C(=O)[C@@H]12)C(C)=O | -10.3 | 4.5 | -23.2 | -0.4 | -12.3 | . | . | . | . | .
COc1ccc2c(=O)c(-c3nc(C)cs3)coc2c1 | 96.0* | -40.7 | 93.5* | -4.3 | 90.6* | -6.9 | 52.8* | 84.4* | 75.9* | 57.3*
Cc1ccc(Cn2ccsc2=NC(=O)COC(=O)c2ccc(O)cc2O)cc1 | 23.2 | -3.1 | 74.0* | -0.8 | 40.8 | 57.1* | 55.1* | 78.9* | 24.6 | 46.1
CCc1cc2cc(C(=O)Nc3ccccc3F)sc2s1 | 92.1* | 8.4 | 50.0* | -0.3 | 33.6 | 16.2 | 58.1* | 97.8* | 80.3* | 5.4
Cc1nc2c(OCCC3CCCCC3)cccn2c1N(C)C(=O)CCC1CCCC1 | . | 6.4 | . | -0.7 | . | . | . | . | . | .
O=C(Nc1ccc(Cl)c(Cl)c1)c1ccccc1 | 80.0* | 8.3 | 89.5* | -1.9 | 83.9* | -25.6 | 78.7* | 95.8* | 56.8* | 26.9
COc1ccccc1OCC(=O)Nc1ccncc1 | -4.1 | 12.4 | -4.2 | -2.9 | -6.2 | . | . | . | . | .
O=C(c1cnccn1)N1CCN(C/C=C/c2ccccc2)CC1 | -1.2 | 13.6 | -6.5 | 0.9 | -7.9 | . | . | . | . | .
Cc1ccc(/C=C/C(=O)c2c(C)nc3ccccn23)cc1 | 102.6* | 7.0 | 16.2 | 1.4 | -18.2 | 32.4 | 19.3 | 32.7 | 4.8 | 21.5
Cc1cn([C@H]2C[C@H](O)[C@@H](/C=C/C(=O)NCCN3CCOCC3)O2)c(=O)[nH]c1=O | . | 27.6 | . | 0.3 | . | . | . | . | . | .
CCOC(=O)c1cnc(SCC(=O)c2ccccc2)nc1N | 78.4* | 12.4 | 81.5* | -0.8 | 56.4* | 13.8 | 23.0 | 27.5 | 25.8 | 31.1
COc1ccc(N/C=C\C(=O)c2ccc3ccccc3c2)cc1 | 0.2 | -19.5 | -11.4 | -41.5 | -11.8 | . | . | . | . | .
